Drawing on paper PMC3589814 (Journal of molecular biology, 2012), this text covers Kd for one molecule.

Holding throughout (test): isothermal titration calorimetry
What all share (assay type): binding

Assay [1] has as its target ScRR1 (Saccharomyces cerevisiae, UniProt P21524, Q288A). In short, it runs like this:
(§1)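 Yeast RR1 (wild type or loop 2 mutant) in the ITC cell at 25 °C, in 50 mM Hepes pH 7.0 with 5 mM MgCl₂, 5 mM DTT and 5% glycerol (20 µM protein for wild type). Titrant was 0.5 mM dGTP. For ADP binding the protein was pre-saturated with dGTP (500 µM); for CDP binding it was pre-saturated with AMPPNP. Blank-corrected heats were fitted to a one-site model, and Kd was taken from the association constant.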

Assay [2] has as its target ScRR1 (Saccharomyces cerevisiae, UniProt P21524, R293A). The procedure, abridged: as §1
Assay [3] concerns the target T1, ScRR1 (Saccharomyces cerevisiae, UniProt P21524).
T1 sequence (P21524 1-888): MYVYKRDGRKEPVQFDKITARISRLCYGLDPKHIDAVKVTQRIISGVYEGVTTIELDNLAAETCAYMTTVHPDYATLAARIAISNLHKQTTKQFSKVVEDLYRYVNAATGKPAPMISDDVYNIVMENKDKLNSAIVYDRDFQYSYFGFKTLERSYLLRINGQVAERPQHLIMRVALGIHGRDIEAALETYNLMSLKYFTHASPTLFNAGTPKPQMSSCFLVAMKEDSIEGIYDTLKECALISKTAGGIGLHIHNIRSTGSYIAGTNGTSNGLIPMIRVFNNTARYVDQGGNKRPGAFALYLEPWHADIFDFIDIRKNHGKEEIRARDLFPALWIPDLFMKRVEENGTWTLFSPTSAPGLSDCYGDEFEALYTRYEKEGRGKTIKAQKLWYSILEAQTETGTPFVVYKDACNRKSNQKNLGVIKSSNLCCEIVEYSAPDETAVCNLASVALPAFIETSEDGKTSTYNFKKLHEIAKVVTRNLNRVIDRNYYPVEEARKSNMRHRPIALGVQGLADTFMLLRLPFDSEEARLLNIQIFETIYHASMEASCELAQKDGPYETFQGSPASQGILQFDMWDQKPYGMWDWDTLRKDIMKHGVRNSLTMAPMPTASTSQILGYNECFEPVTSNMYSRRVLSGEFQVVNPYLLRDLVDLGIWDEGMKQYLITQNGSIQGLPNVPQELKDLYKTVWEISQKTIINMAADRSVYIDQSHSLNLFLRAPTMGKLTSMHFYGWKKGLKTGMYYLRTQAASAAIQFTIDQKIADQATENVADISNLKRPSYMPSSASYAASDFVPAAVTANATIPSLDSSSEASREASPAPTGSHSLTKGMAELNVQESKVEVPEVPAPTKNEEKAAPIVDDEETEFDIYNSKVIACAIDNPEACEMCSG
The procedure, abridged:
as §1

Sequence of ScRR1 (Saccharomyces cerevisiae, UniProt P21524, Q288A) (P21524 whole entry Q288A): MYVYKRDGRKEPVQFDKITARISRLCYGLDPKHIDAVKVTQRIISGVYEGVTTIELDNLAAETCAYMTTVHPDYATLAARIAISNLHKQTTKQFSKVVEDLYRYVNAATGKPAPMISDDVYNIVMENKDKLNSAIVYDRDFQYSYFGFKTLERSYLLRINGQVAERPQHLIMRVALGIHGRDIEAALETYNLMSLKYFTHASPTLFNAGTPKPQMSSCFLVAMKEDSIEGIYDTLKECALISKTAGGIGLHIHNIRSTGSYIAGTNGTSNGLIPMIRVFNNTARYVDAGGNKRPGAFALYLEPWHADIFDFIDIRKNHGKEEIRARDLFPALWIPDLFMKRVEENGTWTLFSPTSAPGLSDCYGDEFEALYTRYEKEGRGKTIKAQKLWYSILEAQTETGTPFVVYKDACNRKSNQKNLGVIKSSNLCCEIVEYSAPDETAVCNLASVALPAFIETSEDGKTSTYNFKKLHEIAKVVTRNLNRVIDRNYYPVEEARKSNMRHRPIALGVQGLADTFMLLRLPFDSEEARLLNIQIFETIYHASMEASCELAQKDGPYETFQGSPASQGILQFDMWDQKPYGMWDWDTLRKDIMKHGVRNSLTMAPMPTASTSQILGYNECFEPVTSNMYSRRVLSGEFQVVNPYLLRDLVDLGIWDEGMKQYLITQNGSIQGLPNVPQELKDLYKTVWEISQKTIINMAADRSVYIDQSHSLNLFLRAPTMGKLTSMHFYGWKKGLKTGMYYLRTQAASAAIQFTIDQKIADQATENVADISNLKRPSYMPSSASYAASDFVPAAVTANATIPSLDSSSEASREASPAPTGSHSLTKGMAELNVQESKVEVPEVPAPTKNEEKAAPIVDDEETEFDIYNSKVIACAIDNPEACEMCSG
Sequence of ScRR1 (Saccharomyces cerevisiae, UniProt P21524, R293A) (P21524 whole entry R293A): as the sequence (P21524 whole entry Q288A) above, with A288Q, R293A counted along it

As to `Nc1nc2c(ncn2[C@H]2C[C@H](O)[C@@H](COP(=O)(O)OP(=O)(O)OP(=O)(O)O)O2)c(=O)[nH]1` [dGTP], the dissociation constant Kd was determined as 520 nM in assay [1], 570 nM in assay [2] and 270 nM in assay [3].
